# Assay results: ChEMBL document CHEMBL3259745, “Identification of trisubstituted-pyrazol carboxamide analogs as novel and potent antagonists of farnesoid X receptor” (Bioorg Med Chem, 2014)
# The source made the active and inactive calls. The calls are words filed in the database; no cut-off is given here.
# Target: T1, Bile acid receptor (Homo sapiens) (UniProt Q96RI1)
# T1 sequence (whole entry): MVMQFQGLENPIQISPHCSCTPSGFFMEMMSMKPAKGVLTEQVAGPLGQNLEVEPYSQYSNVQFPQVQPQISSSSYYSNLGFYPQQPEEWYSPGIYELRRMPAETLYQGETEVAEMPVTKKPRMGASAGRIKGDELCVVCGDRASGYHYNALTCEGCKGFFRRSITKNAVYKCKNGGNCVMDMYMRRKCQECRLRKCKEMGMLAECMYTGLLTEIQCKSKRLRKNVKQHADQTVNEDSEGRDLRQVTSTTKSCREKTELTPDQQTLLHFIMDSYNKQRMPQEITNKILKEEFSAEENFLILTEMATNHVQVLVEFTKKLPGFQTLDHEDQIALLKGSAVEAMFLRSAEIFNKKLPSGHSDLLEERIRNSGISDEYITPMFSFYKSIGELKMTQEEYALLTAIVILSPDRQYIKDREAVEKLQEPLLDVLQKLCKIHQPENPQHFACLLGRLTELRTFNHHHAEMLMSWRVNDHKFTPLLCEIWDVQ
# Assay: Inhibition of GW4064-induced transactivation of FXR (unknown origin) expressed in HEK293T cells at 40 uM after 16 hrs by beta-lactamase reporter gene assay relative to control
# Type: cell-based
# Settings: HEK-293T
row,inhibition,Structure (SMILES)
1,60.6%,Cc1ccc(-c2nn(-c3cccc(Cl)c3)cc2C(=O)Nc2ccc(C)c(S(=O)(=O)N3CCOCC3)c2)cc1
2,77.2%,Cc1ccc(-c2nn(-c3ccccc3)cc2C(=O)Nc2ccc(C)c(S(=O)(=O)N3CCOCC3)c2)cc1
3,27%,COc1ccc(-c2nn(-c3ccccc3)cc2C(=O)Nc2cc(S(=O)(=O)N3CCOCC3)ccc2N2CCOCC2)cc1
4,18.6%,O=C(Nc1ccc(S(=O)(=O)N2CCOCC2)cc1)c1cn(-c2ccccc2)nc1-c1ccccc1

# The remaining lines, values behind:
row,Structure (SMILES),inhibition
1,Cc1ccc(-c2nn(Cc3ccc4ccccc4c3)cc2C(=O)Nc2ccc(C)c(S(=O)(=O)N3CCOCC3)c2)cc1,84.4%
2,Cc1ccc(-c2nn(Cc3cccc(C(F)(F)F)c3)cc2C(=O)Nc2ccc(C)c(S(=O)(=O)N3CCOCC3)c2)cc1,93.4%
3,COc1cccc(Cn2cc(C(=O)N(C)c3ccc(C)c(S(=O)(=O)N4CCOCC4)c3)c(-c3cccc(OC)c3)n2)c1,23.8%
4,COc1cccc(Cn2cc(C(=O)Nc3ccc(C)c(S(=O)(=O)N4CCOCC4)c3)c(-c3cccc(OC)c3)n2)c1,89.4%
5,COc1cccc(Cn2cc(C(=O)Nc3ccc(C)c(S(=O)(=O)N4CCOCC4)c3)c(C(C)C)n2)c1,99.2%

# Tested on: not listed separately
# Assay: Cytotoxicity against HEK293T cells expressing FXR and beta-lactamase genes assessed as inhibition of cell viability at 40 uM after 16 hrs by CellTiter-Glo luminescent assay relative to control
# Type: cell-based, HEK-293T
# Settings: human, read-out: INH
# How it was run: (§1)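 Viability run alongside the agonist assay in the same GeneBLAzer FXR HEK 293T cells: 20,000 cells/well in phenol red-free DMEM with 2% charcoal/dextran-treated FBS, 0.5% DMSO, 16 h at 37°C. Cooled 20 min, then CellTiter-Glo added for 20 min in dark; luminescence read.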
row,Structure (SMILES),"cytotoxicity at 16 h, 40 µM"
1,Cc1ccc(-c2nn(-c3cccc(Cl)c3)cc2C(=O)Nc2ccc(C)c(S(=O)(=O)N3CCOCC3)c2)cc1,< 5%
2,Cc1ccc(-c2nn(Cc3cccc(C(F)(F)F)c3)cc2C(=O)Nc2ccc(C)c(S(=O)(=O)N3CCOCC3)c2)cc1,< 5%
3,Cc1ccc(-c2nn(-c3ccccc3)cc2C(=O)Nc2ccc(C)c(S(=O)(=O)N3CCOCC3)c2)cc1,17.9%
4,COc1cccc(Cn2cc(C(=O)N(C)c3ccc(C)c(S(=O)(=O)N4CCOCC4)c3)c(-c3cccc(OC)c3)n2)c1,19.7%
5,COc1cccc(Cn2cc(C(=O)Nc3ccc(C)c(S(=O)(=O)N4CCOCC4)c3)c(-c3cccc(OC)c3)n2)c1,< 5%
6,COc1ccc(-c2nn(-c3ccccc3)cc2C(=O)Nc2cc(S(=O)(=O)N3CCOCC3)ccc2N2CCOCC2)cc1,< 5%
7,COc1cccc(Cn2cc(C(=O)Nc3ccc(C)c(S(=O)(=O)N4CCOCC4)c3)c(C(C)C)n2)c1,< 5%
8,O=C(Nc1ccc(S(=O)(=O)N2CCOCC2)cc1)c1cn(-c2ccccc2)nc1-c1ccccc1,7.4%

# Target: T1, Bile acid receptor (Homo sapiens)
# Assay: Antagonist activity at human GST-tagged FXR at 40 uM after 20 mins by TR-FRET assay relative to control
# Settings: not given
row,Structure (SMILES),inhibition
1,COc1cccc(Cn2cc(C(=O)N(C)c3ccc(C)c(S(=O)(=O)N4CCOCC4)c3)c(-c3cccc(OC)c3)n2)c1,69.7%

# Target: T1, Bile acid receptor (Homo sapiens)
# Assay: Antagonist activity at human GST-tagged FXR at 164 nM after 20 mins by TR-FRET assay relative to control
# Settings: not given
row,inhibition,Structure (SMILES)
1,99.3%,Cc1ccc(-c2nn(-c3cccc(Cl)c3)cc2C(=O)Nc2ccc(C)c(S(=O)(=O)N3CCOCC3)c2)cc1
2,100%,Cc1ccc(-c2nn(-c3ccccc3)cc2C(=O)Nc2ccc(C)c(S(=O)(=O)N3CCOCC3)c2)cc1

# The remaining lines, values behind:
row,Structure (SMILES),inhibition
1,Cc1ccc(-c2nn(Cc3ccc4ccccc4c3)cc2C(=O)Nc2ccc(C)c(S(=O)(=O)N3CCOCC3)c2)cc1,97.8%
2,Cc1ccc(-c2nn(Cc3cccc(C(F)(F)F)c3)cc2C(=O)Nc2ccc(C)c(S(=O)(=O)N3CCOCC3)c2)cc1,99.2%

# Target: T1, Bile acid receptor (Homo sapiens)
# Assay: Antagonist activity at human GST-tagged FXR at 493 nM after 20 mins by TR-FRET assay relative to control
# Settings: not given
row,Structure (SMILES),inhibition
1,COc1cccc(Cn2cc(C(=O)Nc3ccc(C)c(S(=O)(=O)N4CCOCC4)c3)c(-c3cccc(OC)c3)n2)c1,114%
2,O=C(Nc1ccc(S(=O)(=O)N2CCOCC2)cc1)c1cn(-c2ccccc2)nc1-c1ccccc1,12.7%

# Target: T1, Bile acid receptor (Homo sapiens)
# Assay: Antagonist activity at human GST-tagged FXR at 4.4 uM after 20 mins by TR-FRET assay relative to control
# Settings: not given
row,Structure (SMILES),inhibition
1,COc1cccc(Cn2cc(C(=O)Nc3ccc(C)c(S(=O)(=O)N4CCOCC4)c3)c(C(C)C)n2)c1,101%

# Tested on: not listed separately
# Assay: Cytotoxicity against HEK293T cells expressing FXR and beta-lactamase genes assessed as inhibition of cell viability at 4.4 uM after 16 hrs by CellTiter-Glo luminescent assay relative to control
# Type: cell-based, HEK-293T
# Settings: human, read-out: INH
# How it was run: as §1
row,Structure (SMILES),"cytotoxicity at 16 h, 4.4 µM"
1,Cc1ccc(-c2nn(Cc3ccc4ccccc4c3)cc2C(=O)Nc2ccc(C)c(S(=O)(=O)N3CCOCC3)c2)cc1,7.9%

# Target: T1, Bile acid receptor (Homo sapiens)
# Assay: Antagonist activity at human GST-tagged FXR at […] nM after 20 mins by TR-FRET assay relative to control
# Settings: not given
row,Structure (SMILES),inhibition
1,COc1ccc(-c2nn(-c3ccccc3)cc2C(=O)Nc2cc(S(=O)(=O)N3CCOCC3)ccc2N2CCOCC2)cc1,11.6%

# Target: T1, Bile acid receptor (Homo sapiens)
# Assay: Agonist activity at FXR (unknown origin) expressed in HEK293T cells after 16 hrs by beta-lactamase reporter gene assay relative to control
# Type: cell-based
# Settings: HEK-293T
row,Structure (SMILES),Activity
1,Cc1ccc(-c2nn(-c3cccc(Cl)c3)cc2C(=O)Nc2ccc(C)c(S(=O)(=O)N3CCOCC3)c2)cc1,inactive
2,Cc1ccc(-c2nn(Cc3ccc4ccccc4c3)cc2C(=O)Nc2ccc(C)c(S(=O)(=O)N3CCOCC3)c2)cc1,inactive
3,Cc1ccc(-c2nn(Cc3cccc(C(F)(F)F)c3)cc2C(=O)Nc2ccc(C)c(S(=O)(=O)N3CCOCC3)c2)cc1,inactive
4,COc1cccc(Cn2cc(C(=O)N(C)c3ccc(C)c(S(=O)(=O)N4CCOCC4)c3)c(-c3cccc(OC)c3)n2)c1,inactive
5,COc1cccc(Cn2cc(C(=O)Nc3ccc(C)c(S(=O)(=O)N4CCOCC4)c3)c(-c3cccc(OC)c3)n2)c1,inactive
6,COc1cccc(Cn2cc(C(=O)Nc3ccc(C)c(S(=O)(=O)N4CCOCC4)c3)c(C(C)C)n2)c1,inactive

# Target: T1, Bile acid receptor (Homo sapiens)
# Assay: Ratio of E16 IC50 to compound IC50 for human GST-tagged FXR after 20 mins by TR-FRET assay
# Settings: not given
row,Structure (SMILES),Ratio IC50
1,Cc1ccc(-c2nn(-c3cccc(Cl)c3)cc2C(=O)Nc2ccc(C)c(S(=O)(=O)N3CCOCC3)c2)cc1,3

# Target: T1, Bile acid receptor (Homo sapiens)
# Assay: Inhibition of GW4064-induced transactivation of FXR (unknown origin) expressed in HEK293T cells at 1 uM after 16 hrs by beta-lactamase reporter gene assay relative to control
# Type: cell-based
# Settings: HEK-293T
row,Structure (SMILES),inhibition
1,COc1cccc(Cn2cc(C(=O)N(C)c3ccc(C)c(S(=O)(=O)N4CCOCC4)c3)c(-c3cccc(OC)c3)n2)c1,inactive

# Target: T1, Bile acid receptor (Homo sapiens)
# Assay: Agonist activity at human FXR
# Settings: not given
row,Structure (SMILES),Activity
1,Cc1ccc(-c2nn(-c3ccccc3)cc2C(=O)Nc2ccc(C)c(S(=O)(=O)N3CCOCC3)c2)cc1,inactive
2,COc1ccc(-c2nn(-c3ccccc3)cc2C(=O)Nc2cc(S(=O)(=O)N3CCOCC3)ccc2N2CCOCC2)cc1,inactive
3,O=C(Nc1ccc(S(=O)(=O)N2CCOCC2)cc1)c1cn(-c2ccccc2)nc1-c1ccccc1,inactive
